Sampled rows, rich in hits. Any-hit rate of the full collection: about 7.6%.
DAT uptake mod – changed hDAT dopamine uptake under cocaine IC80, either direction, primary screen, cocaine antagonist project, cell-based, LLC-PK1 hDAT, [14C]-dopamine uptake, MLSMR; B-score at 10 µM; 110,000 tested, 1.3% active; Sodium-dependent dopamine transporter (Homo sapiens), Q01959; LLC-PK1 hDAT cells, [14C]-dopamine uptake with cocaine IC80; actives deviate in either direction;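 active = Z score or B-score, a plate-position-corrected score, falls beyond the plate's 99.7% confidence bounds, in either direction; inactive = both scores lie inside the 99.7% bounds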
M1 ag – M1 muscarinic receptor agonists, primary screen, CHO-M1 cells, Fluo-4 calcium, agonist mode. Muscarinic acetylcholine receptor M1. Fluo-4 calcium fluorescence; active compounds read high. B-score at 10 µM. 64,000 tested, 3% active. AID 626, 2007;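 active = fluorescence rise, raw or as B-score row- and column-corrected plate score, outside the 99.7% band of its plate's samples, either direction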
M1 antagonist – antagonists of rat M1 muscarinic receptor | B-score at 10 µM | CHO-M1 cells, Fluo-4 calcium, ACh EC80 antagonist mode; active compounds read low | 64,000 tested, 3.4% active | Muscarinic acetylcholine receptor M1 (Rattus norvegicus), P08482;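 active = calcium fluorescence response, raw or row-and-column corrected B-score, differing from the plate sample mean either way at a set confidence level, mostly lower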
HEK293 NFkB inh – inhibitors of PMA/ionomycin-induced NF-kB reporter, primary screen, antigen receptor NF-kB inhibitor project, cell-based, HEK-293 luciferase reporter, luminescence; HEK-293 NF-kB luciferase reporter; inhibition, % at 3 µM; 62,000 tested, 0.21% active; AID 465, 2006;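 active = inhibition above the mean of all tested compounds plus 3 SD, cut at about 40% in these data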
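Reagent: PMA plus ionomycin mix as NF-kB-activating stimulus. Assay system: NF-kB luciferase reporter HEK-293 cells. Technique: luminescence from luciferase substrate reagent. Incubation: 1 h compound pre-incubation, 16 h PMA/ionomycin at 37 °C. Benchmarks: DMSO only as uninhibited control, 10 µM reference inhibitor as full inhibition. Repeats: tested once.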
Jurkat viability – cytotoxicity toward Jurkat T cells, primary screen, cytotoxicity control, cell-based, Jurkat E6.1, 60K MLSMR library; inhibition, % at 4 µM; AID 463, 2006; 56,000 tested, 1.2% active; Jurkat E6.1 viability, ATP luminescence, 48 h;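 active = inhibition above the mean inhibition of all tested compounds plus 3 SD, cut at about 28% in these data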
D1 allo mod – D1 CRE-luciferase signal change, two-sided – cell-based, HEK293 D1, dopamine EC30, D1 allosteric modulator project, primary screen; D(1A) dopamine receptor (Homo sapiens), P21728; dopamine EC30 potentiation; actives deviate in either direction; B-score at 10 µM; 58,000 tested, 5.9% active; AID 641, 2007;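 active = luminescence count or its row- and column-corrected plate score outside the 99.7% band of the plate's sample wells, on either side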
Target sequence (P21728 whole entry, looked up): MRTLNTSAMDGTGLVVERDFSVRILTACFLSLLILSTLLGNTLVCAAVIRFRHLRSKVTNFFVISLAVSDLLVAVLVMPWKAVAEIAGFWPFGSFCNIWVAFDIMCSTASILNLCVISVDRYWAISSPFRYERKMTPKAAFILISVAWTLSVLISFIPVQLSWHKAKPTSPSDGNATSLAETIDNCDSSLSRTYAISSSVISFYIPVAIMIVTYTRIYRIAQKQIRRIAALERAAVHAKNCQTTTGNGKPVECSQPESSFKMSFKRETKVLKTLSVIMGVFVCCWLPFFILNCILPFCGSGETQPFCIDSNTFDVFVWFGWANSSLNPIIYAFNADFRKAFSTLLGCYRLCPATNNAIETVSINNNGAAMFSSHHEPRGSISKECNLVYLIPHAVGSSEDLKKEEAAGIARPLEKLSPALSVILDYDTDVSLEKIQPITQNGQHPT
D1 mod confirm – D1 receptor positive allosteric modulators, retest, confirmation, cell-based, HEK293 D1, CRE-luciferase, duplicate. shares compounds with D1 allo mod. dopamine EC30 potentiation; active compounds read high. luminescence at 10 µM. 2,200 tested, 88% active. AID 642, 2007;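 active = luminescence in either of two replicates above the same-plate mean plus 3 SD of the low-dose dopamine control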
D1 no dopamine – D1 receptor agonism without dopamine, confirmation, mechanism study for D1 allosteric modulator project, cell-based, HEK293 D1, CRE-luciferase, secondary assay 1. shares compounds with D1 allo mod. luminescence, no dopamine; active compounds read high. luminescence at 10 µM. 1,900 tested, 0.8% active. AID 646, 2007; in the data active = luminescence above about 3900
Isoprot counter – isoproterenol response counter-screen activity for D1 modulators | shares compounds with D1 allo mod | HEK293 D1 CRE-luciferase, isoproterenol EC30 counter-screen | calls only at 10 µM | 2,200 tested, 63% active | AID 647;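 active = luminescence in either replicate above plate mean of wells with a partly effective reference agonist dose plus 3 SD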;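 note: isoproterenol raises cAMP through native beta-adrenoceptor Gs so signal bypasses D1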
Large screens that a line does not name were inactive (follow-up assays come after a bar, where shown).

O=C(c1ccc2nc3ccc(Cl)cc3c(=O)n2c1)N1CCC2(CC1)OCCO2	none (no result: DAT uptake mod, Jurkat viability)
CC1(C)CN=C(Nc2nc3ccccc3s2)S1	D1 allo mod 2.9 | D1 mod confirm 8344 | D1 no dopamine inactive | Isoprot counter inactive
CCC(=NCc1cccnc1)c1c(O)n(Cc2ccccc2)c(=O)[nH]c1=O	D1 allo mod 4.8 | D1 mod confirm 11204 | D1 no dopamine inactive | Isoprot counter active
CCOc1ccc(-c2cc(C(=O)N3CCC4(CC3)OCCO4)c3ccccc3n2)cc1	none (no result: DAT uptake mod)
O=C(CCN1C(=O)COc2ccccc21)N1CCC2(CC1)OCCO2	D1 allo mod 3.8 | D1 mod confirm inactive | Isoprot counter inactive
CCCCn1c(O)c(C(C)=NC(C)c2ccccc2)c(=O)[nH]c1=O (centres undefined)	D1 allo mod 9.7 | D1 mod confirm 17520 | D1 no dopamine inactive | Isoprot counter active
CCCCn1c(O)c(C(C)=NCCc2ccccc2)c(=O)[nH]c1=O	none
CCOC(=O)c1c(C)n(Cc2ccccc2)c2ccc(OCC(O)Cn3nc(C)nc3C)cc12 (centres undefined)	D1 allo mod 4.5 (no result: DAT uptake mod) | D1 mod confirm 17284 | D1 no dopamine inactive | Isoprot counter active
CCOC(=O)c1c(C)n(Cc2ccccc2)c2ccc(OCC(O)Cn3nc(C)cc3C)cc12 (centres undefined)	none (no result: M1 ag, M1 antagonist, HEK293 NFkB inh, Jurkat viability, D1 allo mod)
CC(=NCc1cccnc1)c1c(O)n(Cc2ccccc2)c(=O)[nH]c1=O	none

Screens (PubChem)
